Screens as filed in PubChem.
S100A4 inh HTS: inhibitors of S100A4-myosin IIA peptide binding, primary screen, biochemical, fluorescence polarization, TAMRA-MyoIIA peptide; 0.14% of 360,000 active; Protein S100-A4 (Homo sapiens), P26447; inhibition, % at 10.7 µM; AID 652163, 2013;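 active means mean inhibition of at least 70% across replicates, with every replicate also reaching that level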
Target sequence (P26447 whole entry, looked up): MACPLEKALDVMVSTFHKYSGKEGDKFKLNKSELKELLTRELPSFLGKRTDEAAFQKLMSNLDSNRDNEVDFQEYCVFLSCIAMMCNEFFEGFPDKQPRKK
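Test system – S100A4 monomer (human) · Compound – single-point compound testing · Schedule – 5 min incubation before reading · Probe or stimulus – TAMRA-labelled myosin IIA heavy-chain peptide probe, 5 nM · Benchmarks – neutral control DMSO, positive control TFP · Medium – Calcium-containing HEPES buffer, pH 7.2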
SIRT5 block: SIRT5 desuccinylase inhibitors, primary screen, biochemical, fluorescence imaging, single point, set 5; inhibition, % at 15 µM; NAD-dependent protein deacylase sirtuin-5, mitochondrial (Homo sapiens), Q9NXA8; Purified SirT5, succinyl-peptide AMC, trypsin-coupled fluorescence; 1.1% of 330,000 active; in the data active means inhibition above about 15%
Target sequence (Q9NXA8 whole entry, looked up): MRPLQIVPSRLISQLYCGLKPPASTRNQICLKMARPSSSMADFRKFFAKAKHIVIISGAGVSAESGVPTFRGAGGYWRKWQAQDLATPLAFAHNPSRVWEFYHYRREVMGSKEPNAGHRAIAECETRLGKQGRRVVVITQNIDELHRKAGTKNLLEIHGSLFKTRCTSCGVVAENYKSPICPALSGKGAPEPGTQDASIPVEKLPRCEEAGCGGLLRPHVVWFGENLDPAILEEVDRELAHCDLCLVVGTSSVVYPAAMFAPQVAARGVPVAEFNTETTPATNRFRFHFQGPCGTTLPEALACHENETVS
AF4-AF9 inh: inhibitors of AF4 peptide binding to AF9, primary screen, biochemical, AlphaScreen, biotin-AF4 peptide, FLAG-AF9, single point; 0.47% of 350,000 active; Protein AF-9 (Homo sapiens), P42568; inhibition, % at 10 µM;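 active means every replicate reaching a set inhibition limit, whatever the replicate mean, cut at about 25% in these data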
ERAP1 inh: human ERAP1 aminopeptidase inhibitors, primary screen, biochemical, single point, plate reader | Endoplasmic reticulum aminopeptidase 1 (Homo sapiens), Q9NZ08 | recombinant ERAP1, Leu-AMC fluorescence, 60 min | inhibition, % at 10.7 µM | 0.15% of 340,000 active;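 active means mean replicate inhibition of at least 30%, or all replicates individually reaching that 30% level; inactive means mean below 30% and not every replicate reaching it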
E-sel inducer: E-selectin induction in HUVECs, primary screen, imaging, HUVEC, immunofluorescence imaging, single point; AID 686992, 2013; P16581; activation, % at 7.58 µM; normalized: neutral wells 0, TNF-alpha wells 100; 0.37% of 260,000 active;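 active means mean E-selectin-positive cell signal at least 10% of the positive control, reached in at least 60% of replicates, without over 20% cell loss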
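Test system – human umbilical vein endothelial cells (HUVEC), E-selectin induction · Input – 3,000 HUVEC seeded per well · Buffer or medium – EGM-2, gelatin · Compound dosing – single-point compound dose · Detection – immunofluorescence imaging · Measure – percent E-selectin-positive cells · Controls – TNF-alpha high, DMSO low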
Ecoli rRNA inh: reduced GFP signal of wild-type E. coli, primary screen, bacterial rRNA inhibitor project, GFP/RFP fluorescence, OD600, single point. E. coli WT GFP vs humanized-ribosome RFP mutants, 24 h; stronger effect = lower value; DMSO median 0, no signal -100. GFP signal change (wild-type ribosome), % (concentration not given with the values). 1.6% of 350,000 active. AID 720706, 2013;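 active means significant combined selectivity score with lowered wild-type GFP, culture density cut under 30%, mutant RFP and density less affected; inactive means any of these conditions unmet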
A number is an active result. A selection: hits, their analogues and other compounds. The true share with any hit is near 3.4%.

For C[C@@H]1CN([C@@H](C)CO)C(=O)c2cc(C3=CCCCC3)cnc2O[C@H]1CN(C)C(=O)NC1CCCC1 the results were S100A4 inh HTS inactive, SIRT5 block inactive, AF4-AF9 inh inactive, ERAP1 inh inactive, E-sel inducer 117 and Ecoli rRNA inh inactive.
For Cc1ccc(S(=O)(=O)N(C)C[C@@H]2Oc3cc(C#Cc4ccncc4)ccc3S(=O)(=O)N([C@H](C)CO)C[C@H]2C)cc1 the results were S100A4 inh HTS inactive, SIRT5 block 16, AF4-AF9 inh inactive, ERAP1 inh inactive, E-sel inducer inactive and Ecoli rRNA inh inactive.
CN(C)S(=O)(=O)c1cccc(C(=O)Nc2ccc3c(c2)CCC3)c1 was read as S100A4 inh HTS inactive, SIRT5 block inactive, AF4-AF9 inh inactive, ERAP1 inh inactive and Ecoli rRNA inh -19.
Screening COc1ccc(S(=O)(=O)N(C)C[C@H]2Oc3cc(C#CC4CCCC4)ccc3S(=O)(=O)N([C@H](C)CO)C[C@@H]2C)cc1 returned S100A4 inh HTS inactive, SIRT5 block 15, AF4-AF9 inh inactive, ERAP1 inh inactive, E-sel inducer inactive and Ecoli rRNA inh inactive.
`COc1ccc(NC(=O)COC(=O)Cc2coc3cc(OC)ccc23)c(OC)c1` gave S100A4 inh HTS inactive, SIRT5 block inactive, AF4-AF9 inh inactive, ERAP1 inh inactive, E-sel inducer inactive and Ecoli rRNA inh -34.
`C[C@H](CO)N1C[C@H](C)[C@H](CN(C)Cc2ccccc2)Oc2c(NC(=O)C3CC3)cccc2C1=O` gave S100A4 inh HTS inactive, SIRT5 block inactive, AF4-AF9 inh inactive, ERAP1 inh inactive, E-sel inducer inactive and Ecoli rRNA inh inactive.
Screening COCC(=O)NC[C@@H]1CC[C@@H]2[C@@H](CN2S(=O)(=O)c2ccccc2[N+](=O)[O-])O1 returned S100A4 inh HTS inactive, SIRT5 block inactive, AF4-AF9 inh inactive and ERAP1 inh inactive.
Screening Cc1onc(-c2ccccc2)c1-c1ccnn1C(=O)NC(C)C returned S100A4 inh HTS inactive, SIRT5 block inactive, AF4-AF9 inh inactive, ERAP1 inh inactive and Ecoli rRNA inh inactive.
Screening Cc1cc(C)n2nc(C(=O)Nc3cccc(S(=O)(=O)N4CCCC4)c3)nc2n1 returned S100A4 inh HTS inactive, SIRT5 block inactive, AF4-AF9 inh inactive, ERAP1 inh inactive, E-sel inducer inactive and Ecoli rRNA inh inactive.
Screening COc1ccc(C2N(c3ccc(Cl)cc3)N=C(C(C)=O)N(C)N2C(C)=O)cc1 (centres undefined) returned S100A4 inh HTS inactive, SIRT5 block inactive, AF4-AF9 inh 27.7, ERAP1 inh inactive, E-sel inducer inactive and Ecoli rRNA inh inactive.
`CCCN1C[C@@H](C)[C@@H](OC)CN(C)C(=O)c2cc(NC(=O)c3ccccc3F)ccc2OC[C@H]1C` gave S100A4 inh HTS inactive, SIRT5 block inactive, AF4-AF9 inh inactive, ERAP1 inh inactive, E-sel inducer inactive and Ecoli rRNA inh inactive.
For CO[C@@H]1CN(C)C(=O)c2cc(NC(C)=O)ccc2OC[C@@H](C)N(Cc2cc(F)ccc2F)C[C@@H]1C the results were S100A4 inh HTS inactive, SIRT5 block inactive, AF4-AF9 inh inactive, ERAP1 inh inactive, E-sel inducer inactive and Ecoli rRNA inh inactive.
For N#Cc1cccc(-c2ccc3c(c2)[C@@H]2[C@@H](CCN2S(=O)(=O)c2ccccc2F)[C@@H](CO)N3)c1 the results were S100A4 inh HTS inactive, SIRT5 block inactive, AF4-AF9 inh inactive, ERAP1 inh inactive, E-sel inducer inactive and Ecoli rRNA inh inactive.
`CO[C@H]1CC[C@H]2CCN(C)C(=O)[C@@H](C)[C@H](OC)CN(C)C(=O)c3cc(C#N)ccc3OC[C@@H]1O2` gave S100A4 inh HTS inactive, SIRT5 block 16, AF4-AF9 inh inactive, ERAP1 inh inactive, E-sel inducer inactive and Ecoli rRNA inh inactive.
`O=C(NCCO)c1cc2c([nH]c3ccccc32)c(-c2ccccc2)n1` gave S100A4 inh HTS inactive, SIRT5 block inactive, AF4-AF9 inh inactive, ERAP1 inh inactive and Ecoli rRNA inh -28.
For Cc1ccc(OCc2ccc(C(=O)O)o2)c([N+](=O)[O-])c1 the results were S100A4 inh HTS inactive, AF4-AF9 inh inactive, ERAP1 inh inactive and Ecoli rRNA inh -26.
For O=C(O)c1ccc(N/N=C/c2cn(Cc3ccc(F)cc3)c3ccccc23)cc1 the results were S100A4 inh HTS inactive, SIRT5 block inactive, AF4-AF9 inh inactive, ERAP1 inh inactive, E-sel inducer inactive and Ecoli rRNA inh -34.2.
`CO[C@@H]1CN(C)C(=O)c2cc(NC(=O)CC(F)(F)F)ccc2OC[C@@H](C)N(S(=O)(=O)c2cn(C)cn2)C[C@@H]1C` gave S100A4 inh HTS inactive, AF4-AF9 inh inactive, ERAP1 inh inactive, E-sel inducer inactive and Ecoli rRNA inh inactive.
COc1ccc(CNc2nc(NCc3ccc(OC)cc3)n(C(=O)c3ccncc3)n2)cc1 was read as S100A4 inh HTS inactive, SIRT5 block inactive, AF4-AF9 inh inactive, E-sel inducer inactive and Ecoli rRNA inh inactive.
For O=[N+]([O-])c1ccc2c(c1)/C(=N\O)c1ccccc1-2 the results were S100A4 inh HTS inactive, SIRT5 block inactive, AF4-AF9 inh inactive, E-sel inducer inactive and Ecoli rRNA inh -28.
For CC(=O)NC(c1cccc([N+](=O)[O-])c1)c1ccc2cccnc2c1O (centres undefined) the results were S100A4 inh HTS inactive, SIRT5 block inactive, AF4-AF9 inh inactive, ERAP1 inh inactive and Ecoli rRNA inh inactive.
For CC(C)CC#Cc1ccc2c(c1)O[C@H](CN(C)Cc1cncnc1)[C@@H](C)CN([C@@H](C)CO)S2(=O)=O the results were S100A4 inh HTS inactive, SIRT5 block inactive, AF4-AF9 inh inactive, ERAP1 inh inactive, E-sel inducer inactive and Ecoli rRNA inh inactive.
`Cc1ccc(C(=O)/C=C/c2cc(C#N)n(C)c2C)cc1` gave S100A4 inh HTS inactive, SIRT5 block 22, AF4-AF9 inh inactive, ERAP1 inh inactive, E-sel inducer inactive and Ecoli rRNA inh inactive.
`Cc1ccc(S(=O)(=O)N(C)C[C@H]2OCCCC[C@@H](C)Oc3ccc(NS(=O)(=O)c4ccc(Cl)cc4)cc3C(=O)N([C@H](C)CO)C[C@@H]2C)cc1` gave S100A4 inh HTS inactive, SIRT5 block 17, AF4-AF9 inh inactive, ERAP1 inh inactive, E-sel inducer inactive and Ecoli rRNA inh inactive.
Screening CCOC(=O)c1ccc(NC(=O)O[C@H]2[C@H](OC(=O)Nc3ccccc3)[C@@H](OC(=O)Nc3ccccc3)[C@@H](OC)O[C@@H]2CO)cc1 returned S100A4 inh HTS inactive, SIRT5 block 20, AF4-AF9 inh inactive and ERAP1 inh inactive.
For Cc1[nH]c2ccccc2c1/C=N/NC(=O)CCC(=O)Nc1ccccc1 the results were S100A4 inh HTS inactive, SIRT5 block inactive, AF4-AF9 inh inactive, ERAP1 inh inactive and Ecoli rRNA inh inactive.
C[C@@H]1CN([C@H](C)CO)C(=O)c2cc(NC(=O)c3ccncc3)ccc2O[C@@H]1CN(C)S(=O)(=O)c1ccc(F)cc1 was read as S100A4 inh HTS inactive, SIRT5 block inactive, AF4-AF9 inh inactive, ERAP1 inh inactive, E-sel inducer inconclusive and Ecoli rRNA inh inactive.
